Test results reported in ChEMBL document CHEMBL1156926, “CoMFA analysis of tgDHFR and rlDHFR based on antifolates with 6-5 fused ring system using the all-orientation search (AOS) routine and a modified cross-validated r(2)-guided region selection (q(2)-GRS) routine and its initial application” (Bioorg Med Chem, 2010).
Active and inactive are the calls of the source. No cut-off for these calls is given here.

Assays:
[1] = target: T1, Dihydrofolate reductase (Rattus norvegicus, UniProt Q920D2); assay: Inhibition of rat liver DHFR by spectrophotometric assay
T1 sequence (Q920D2 whole entry): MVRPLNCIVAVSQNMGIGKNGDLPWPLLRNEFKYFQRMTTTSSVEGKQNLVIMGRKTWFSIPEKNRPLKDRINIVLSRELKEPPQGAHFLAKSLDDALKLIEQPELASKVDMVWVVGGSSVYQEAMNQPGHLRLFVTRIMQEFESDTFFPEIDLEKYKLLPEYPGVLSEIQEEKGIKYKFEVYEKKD

[2] = target: T2, Bifunctional dihydrofolate reductase-thymidylate synthase (Toxoplasma gondii, UniProt Q07422); assay: Inhibition of Toxoplasma gondii DHFR by spectrophotometric assay
T2 sequence (Q07422 whole entry): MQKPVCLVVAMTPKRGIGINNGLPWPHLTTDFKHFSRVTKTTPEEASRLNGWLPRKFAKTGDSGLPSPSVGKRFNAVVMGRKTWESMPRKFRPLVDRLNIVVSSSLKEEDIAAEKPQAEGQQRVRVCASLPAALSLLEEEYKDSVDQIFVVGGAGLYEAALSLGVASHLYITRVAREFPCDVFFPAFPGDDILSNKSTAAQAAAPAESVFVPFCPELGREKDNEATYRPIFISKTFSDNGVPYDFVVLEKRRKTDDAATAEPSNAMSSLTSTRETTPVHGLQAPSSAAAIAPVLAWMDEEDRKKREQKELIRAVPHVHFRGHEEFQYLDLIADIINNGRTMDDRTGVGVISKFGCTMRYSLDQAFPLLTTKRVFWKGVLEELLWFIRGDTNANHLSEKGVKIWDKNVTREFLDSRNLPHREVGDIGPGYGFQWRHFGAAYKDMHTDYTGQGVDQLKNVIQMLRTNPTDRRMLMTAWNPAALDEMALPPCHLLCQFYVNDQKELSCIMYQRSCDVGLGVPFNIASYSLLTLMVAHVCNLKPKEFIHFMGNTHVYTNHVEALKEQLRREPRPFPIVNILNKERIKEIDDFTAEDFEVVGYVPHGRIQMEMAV

[3] = target: T1, Dihydrofolate reductase; assay: Inhibition of rat liver DHFR using dihydrofolic acid substrate and NADPH cofactor by spectrophotometric assay
[4] = target: T3, Dihydrofolate reductase (Rattus norvegicus) (UniProt Q920D2); conditions: 24.6 uM
T3 sequence (whole entry): T1 sequence (Q920D2 whole entry)

[5] = system: Toxoplasma gondii; assay: Antimicrobial activity against Toxoplasma gondii RH infected in BALB/c mouse assessed as mouse survival at 50 mg/kg, ip after 5 days; type: functional; conditions: route intraperitoneal
[6] = target: T2, Bifunctional dihydrofolate reductase-thymidylate synthase; assay: Inhibition of Toxoplasma gondii DHFR using dihydrofolic acid substrate and NADPH cofactor by spectrophotometric assay
[7] = system: Toxoplasma gondii; assay: Antimicrobial activity against Toxoplasma gondii RH infected in BALB/c mouse assessed as reduction of parasite level at 50 mg/kg, ip relative to untreated control; type: functional; conditions: route intraperitoneal
Method in brief: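 Female BALB/c mice (18-20 g) inoculated i.p. with 5 × 10³ cultured RH trophozoites. Treatment began 4 h after inoculation: 50 mg/kg/day i.p. (amount injected). Where folic acid was used, it was given in drinking water at 10 microgram/ml. Survival was recorded to day 5 and mice were harvested on day 6. Parasites in peritoneal exudate were counted per 1000x field (10 microliters spread over 1 cm²).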

[8] = system: Toxoplasma gondii; conditions: RH, 50 mg/kg
[9] = system: Toxoplasma gondii; conditions: RH, 50 mg/kg; remark: listed apart in the source

| Compound | IC50 [1] [µM] | IC50 [2] [µM] | further results |
| --- | --- | --- | --- |
| Nc1nc(N)c2c(CNc3ccc4c(c3)C(O)c3ccccc3-4)coc2n1 (stereo unspecified) | > 13 | 63 |  |
| COc1cc(Sc2[nH]c3nc(N)nc(N)c3c2C)cc(OC)c1OC |  |  | IC50 [3]: > 24.6 µM; inhibition [4]: 12% |
| Nc1nc(N)c2c(CSc3ccccc3-c3ccccc3)coc2n1 | 49 | 105 |  |
| Nc1nc(N)c2c(CSc3cccc(Oc4ccccc4)c3)coc2n1 | 39 | 19 |  |
| Nc1nc(N)c2c(CCCc3ccc(OCc4ccccc4)cc3)c[nH]c2n1 | 0.66 | 1.6 |  |
| Cc1[nH]c2nc(N)nc(N)c2c1Sc1ccc(Cl)cc1Cl | 34.6 | 28.2 |  |
| Nc1nc(N)c2c(CSc3ccc(Oc4ccccc4)cc3)coc2n1 | 65 |  |  |
| Cc1cc(C)cc(Sc2[nH]c3nc(N)nc(N)c3c2C)c1 |  |  | IC50 [3]: 7.6 µM |
| Nc1nc(N)c2c(CSc3ccccc3Oc3ccccc3)coc2n1 | 18 | 38 |  |
| Cc1[nH]c2nc(N)nc(N)c2c1Sc1ccccc1 | > 33 | 81 |  |
| Cc1cccc(C)c1Sc1[nH]c2nc(N)nc(N)c2c1C.Cl |  |  | Survival [5]: 100% |
| Nc1nc(N)c2c(CSc3ccc4c(c3)CCCC4)c[nH]c2n1 | 82.9 | 9.2 |  |
| Nc1nc(N)c2c(CNc3cccc4c3CCCC4)c[nH]c2n1 | 59.3 |  |  |
| Nc1nc(N)c2c(CSc3ccc(-c4ccccc4)cc3)coc2n1 | 351 | 79 |  |
| Nc1nc(N)c2c(CNc3cccc4cc5ccccc5cc34)coc2n1 | > 51 |  |  |
| Cc1c(Sc2ccc3ccccc3c2)[nH]c2nc(N)nc(N)c12 |  |  | IC50 [3]: 8.1 µM; IC50 [6]: 1.6 µM |
| Cc1[nH]c2nc(N)nc(N)c2c1Sc1cccc(Cl)c1 | 64 |  |  |
| CCn1c2ccccc2c2cc(NCc3coc4nc(N)nc(N)c34)ccc21 | 12.6 | 4.5 |  |

| Compound | IC50 [1] [µM] | IC50 [2] [µM] | further results |
| --- | --- | --- | --- |
| COc1ccc(OC)c(Sc2c(C)[nH]c3nc(N)nc(N)c23)c1 | > 46 | 87 |  |
| Nc1nc(N)c2c(CCCc3ccc4c(c3)CCCC4)c[nH]c2n1 | 1.09 |  |  |
| Nc1nc(N)c2c(CSc3cccc4c3CCCC4)c[nH]c2n1 | 3 | 0.81 |  |
| COc1ccc(-c2nc3nc(N)nc(N)c3[nH]2)c([N+](=O)[O-])c1OC | > 25 |  |  |
| CCn1c2ccccc2c2cc(N(C)Cc3coc4nc(N)nc(N)c34)ccc21 | 24.7 | 22.6 |  |
| COc1ccc(OC)c(CCCc2c[nH]c3nc(N)nc(N)c23)c1 | 11.8 |  |  |
| COc1ccc(OC)c(NCc2nc3c(N)nc(N)nc3[nH]2)c1 | > 29 |  |  |
| Nc1nc(N)c2c(CNc3ccc4c(c3)Cc3ccccc3-4)coc2n1 | > 10 |  |  |
| Cc1cccc(C)c1Sc1[nH]c2nc(N)nc(N)c2c1C [listing 1 of 2 here] |  |  | IC50 [3]: 0.388 µM; survival at 50 mg/kg ([5]; Toxoplasma gondii, RH, ip, 120 h): 100%; fold change (FC) [7]: >2 |
| Cc1[nH]c2nc(N)nc(N)c2c1Sc1ccc(Cl)cc1 | 37.4 |  |  |
| Cc1[nH]c2nc(N)nc(N)c2c1Sc1cccc2c1CCCC2 | 40 |  |  |
| Cc1c(Sc2cc(Cl)c(Cl)cc2Cl)[nH]c2nc(N)nc(N)c12 |  |  | IC50 [3]: 3 µM; IC50 [6]: 0.212 µM |
| Nc1nc(N)c2c(CCCc3ccccc3)c[nH]c2n1 | 8.6 | 2.7 |  |
| Cc1cccc(C)c1Sc1[nH]c2nc(N)nc(N)c2c1C [listing 2 of 2 here] |  |  | inhibition [8]: Active; inhibition [9]: Active |
| Nc1nc(N)c2c(CSc3cccc(-c4ccccc4)c3)coc2n1 | 31 | 23 |  |
| COc1cc(CCCc2c[nH]c3nc(N)nc(N)c23)cc(OC)c1OC | 4.8 |  |  |
| Nc1nc(N)c2c(CCCc3cc(Cl)ccc3Cl)c[nH]c2n1 | 4.8 |  |  |
